{"source": "the RNAGym collection of RNA variant scans (doi:10.1126/science.aae0568)", "parents": {"B1": {"name": "tRNA (parent)", "chain": "GUUCCGUUGGCGUAAUGGUAACGCGUCUCCCUCCUAAGGAGAAGACUGCGGGUUCGAGUCCCGUACGGAACG"}}, "note": "This sample holds only a part of the variants without activity."}
{"variants_of": "B1", "assay": "yeast fitness relative to wild type (ratio to wild type); higher = fitter; tRNA-Arg(CCU), competitive growth, 37 C, YPD", "procedure,_shortened": "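Start and end populations of a pooled competition were compared by 100-nucleotide paired-end sequencing of gene amplicons. The Saccharomyces cerevisiae strains carried tRNA-Arg(CCU) gene variants at the native genomic locus, synthesised with a 3% per-site mutation rate at 69 sites, and competed in YPD at 37°C for 24 hours in six parallel replicates. Darwinian fitness relative to wild type was based on the change in genotype frequencies. Genotypes required ≥ 100 starting reads, and estimates < 0.5 were set to 0.5.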"}
{"variant": "GUUCCGUUGGCGUAAUGGUAACGCGUCUCCCUCCUAAGGAGAAGACUGCGGGUUCGAGUCCCGUACGCACCG", "yeast fitness": 0.837}
{"variant": "GUUCCGUUGGCGUAAUGGUAACGCGUCUCCCUCCUAAGGAGAAGACUGCGGGUUCGAGUCCCGUACGGGUCG", "yeast fitness": 0.99}
{"variant": "GUUCCGUUGGCGUAAUGGUAACGCGUCUCCCUCCUAAGGAGAAGACUGCGGGUUCGAGUCCCGUACGGAGCG", "yeast fitness": 0.999}
{"variant": "GUUCCGUUGGCGUAAUGGUAACGCGUCUCCCUCCUAAGGAGAAGACUGCGGGUUCGAGUCCCGUACGGACCG", "yeast fitness": 1.04}
{"variant": "GUUCCGUUGGCGUAAUGGUAACGCGUCUCCCUCCUAAGGAGAAGACUGCGGGUUCGAGUCCCGUACGGAUCG", "yeast fitness": 1.02}
{"variant": "GUUCCGUUGGCGUAAUGGUAACGCGUCUCCCUCCUAAGGAGAAGACUGCGGGUUCGAGUCCCGUACGGUCCG", "yeast fitness": 1.04}
{"variant": "GUUCCGUUGGCGUAAUGGUAACGCGUCUCCCUCCUAAGGAGAAGACUGCGGGUUCGAGUCCCGUACGUGACG", "yeast fitness": 0.998}
{"variant": "GUUCCGUUGGCGUAAUGGUAACGCGUCUCCCUCCUAAGGAGAAGACUGCGGGUUCGAGUCCCGUACGGCUCG", "yeast fitness": 1.05}
{"variant": "GUUCCGUUGGCGUAAUGGUAACGCGUCUCCCUCCUAAGGAGAAGACUGCGGGUUCGAGUCCCGUACGGCGCG", "yeast fitness": 1.02}
{"variant": "GUUCCGUUGGCGUAAUGGUAACGCGUCUCCCUCCUAAGGAGAAGACUGCGGGUUCGAGUCCCGUACGGCCCG", "yeast fitness": 0.982}
{"variant": "GUUCCGUUGGCGUAAUGGUAACGCGUCUCCCUCCUAAGGAGAAGACUGCGGGUUCGAGUCCCGUACGCUACG", "yeast fitness": 0.711}
{"variant": "GUUCCGUUGGCGUAAUGGUAACGCGUCUCCCUCCUAAGGAGAAGACUGCGGGUUCGAGUCCCGUACGCGACG", "yeast fitness": 0.945}
{"variant": "GUUCCGUUGGCGUAAUGGUAACGCGUCUCCCUCCUAAGGAGAAGACUGCGGGUUCGAGUCCCGUACGCCACG", "yeast fitness": 0.786}
{"variant": "GUUCCGUUGGCGUAAUGGUAACGCGUCUCCCUCCUAAGGAGAAGACUGCGGGUUCGAGUCCCGUACGUAACG", "yeast fitness": 1.02}
{"variant": "GUUCCGUUGGCGUAAUGGUAACGCGUCUCCCUCCUAAGGAGAAGACUGCGGGUUCGAGUCCCGUACGCAACG", "yeast fitness": 0.968}
{"variant": "GUUCCGUUGGCGUAAUGGUAACGCGUCUCCCUCCUAAGGAGAAGACUGCGGGUUCGAGUCCCGUACGAAUCG", "yeast fitness": 1.21}
